{"source": "ChEMBL document CHEMBL1687813", "about": "(Antimicrob Agents Chemother, 2010)", "key": {"[1]": {"system": "Mycobacterium tuberculosis", "assay": "Antimicrobial activity against Mycobacterium tuberculosis H37Ra after 11 days by broth microdilution method at pH 6.8", "type": "functional", "conditions": "264 h", "method_in_brief": "(§1)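 Tubercle bacilli were diluted to 10^6 CFU/ml in supplemented 7H9 containing graded PZA or 5-Cl PZA, at pH 6.0 or neutral pH 6.8. Cultures were incubated 11 days at 37°C. The MIC is the lowest concentration blocking visible growth. Integrated amidase constructs were induced with 50 ng/ml anhydrotetracycline.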"}, "[2]": {"system": "Mycolicibacterium smegmatis", "assay": "Antimicrobial activity against Mycobacterium smegmatis mc27034 harboring deltaMSMEG_1090 from Mycobacterium smegmatis mc27031 after 48 hrs by broth microdilution method", "type": "functional", "conditions": "mc27034, 48 h", "method_in_brief": "(§2)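 Broth MIC: exponentially growing cells were diluted to 10^6 CFU/ml in supplemented 7H9 across a range of PZA or 5-Cl PZA concentrations. Medium was adjusted to pH 5.2 where indicated. Cultures were incubated 2 days at 37°C. The MIC is the lowest concentration preventing visible growth. Plasmid-borne amidases were induced with 50 ng/ml anhydrotetracycline.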"}, "[3]": {"system": "Mycolicibacterium smegmatis", "assay": "Antimicrobial activity against 5-Cl-PZA-resistant Mycobacterium smegmatis mc27037 after 48 hrs by broth microdilution method", "type": "functional", "conditions": "mc27037, 48 h", "method_in_brief": "as §2"}, "[4]": {"system": "Mycolicibacterium smegmatis", "assay": "Antimicrobial activity against Mycobacterium smegmatis mc27038 harboring attBL5::Ptc::pzaAMsmeg from Mycobacterium smegmatis mc2155 after 48 hrs by broth microdilution method", "type": "functional", "conditions": "mc27038, 48 h", "method_in_brief": "as §2"}, "[5]": {"target": "T1, Nicotinamidase/pyrazinamidase (Mycolicibacterium smegmatis) (UniProt Q9ZHK8)", "T1 sequence (whole entry)": "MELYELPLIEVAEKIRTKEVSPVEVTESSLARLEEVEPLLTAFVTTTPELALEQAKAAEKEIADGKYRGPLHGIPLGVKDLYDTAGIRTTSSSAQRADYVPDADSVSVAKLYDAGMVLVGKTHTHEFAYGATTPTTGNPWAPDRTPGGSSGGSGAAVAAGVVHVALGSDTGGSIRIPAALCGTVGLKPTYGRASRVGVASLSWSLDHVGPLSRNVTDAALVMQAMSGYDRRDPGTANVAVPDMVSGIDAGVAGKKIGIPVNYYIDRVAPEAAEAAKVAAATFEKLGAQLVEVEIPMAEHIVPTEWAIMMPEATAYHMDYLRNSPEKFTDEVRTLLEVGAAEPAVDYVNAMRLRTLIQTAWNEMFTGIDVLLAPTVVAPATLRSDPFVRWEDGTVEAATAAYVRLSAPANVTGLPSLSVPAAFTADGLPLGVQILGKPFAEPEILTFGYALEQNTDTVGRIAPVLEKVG", "assay": "Activity of PzaA in Mycobacterium smegmatis mc2155 assessed as compound turnover per ml of microbial cells after 30 mins by […] analysis"}, "[6]": {"system": "Mycobacterium tuberculosis", "assay": "Antimicrobial activity against Mycobacterium tuberculosis H37Ra after 11 days by broth microdilution method at pH 6", "type": "functional", "conditions": "264 h", "method_in_brief": "as §1"}, "[7]": {"target": "T1, Nicotinamidase/pyrazinamidase (Mycolicibacterium smegmatis)", "assay": "Activity of PzaA in Mycobacterium smegmatis mc27038 assessed as compound turnover per ml of microbial cells after 30 mins by […] analysis", "method_in_brief": "(§3)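 Whole-cell colorimetric amidase assay: log-phase cells were pelleted and resuspended in sterile water with 0.05% tyloxapol. Substrate (PZA or 5-Cl PZA) was added to 2 mM at 37°C with shaking and sampled at intervals. Clarified aliquots received ferrous ammonium sulfate (20 mM final), stood 30 min at 4°C, were re-spun, and were read at OD468. Extinction coefficients were 0.68 (PA) and 0.47 (5-Cl PA) per mM. Activity is nmol/min per ml of cells (OD600).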"}, "[8]": {"system": "Mycolicibacterium smegmatis", "assay": "Antimicrobial activity against 5-Cl PZA-resistant Mycobacterium smegmatis mc22612after 48 hrs by broth microdilution method", "type": "functional", "conditions": "mc22612, 48 h"}, "[9]": {"system": "Mycolicibacterium smegmatis", "assay": "Antimicrobial activity against Mycobacterium smegmatis mc27035 harboring deltaMSMEG_1090 from Mycobacterium smegmatis mc2155 after 48 hrs by broth microdilution method", "type": "functional", "conditions": "mc27035, 48 h", "method_in_brief": "as §2"}, "[10]": {"target": "T1, Nicotinamidase/pyrazinamidase (Mycolicibacterium smegmatis)", "assay": "Activity of PzaA in Mycobacterium smegmatis mc27032 assessed as compound turnover per ml of microbial cells after 30 mins by […] analysis", "method_in_brief": "as §3"}, "[11]": {"system": "Mycolicibacterium smegmatis", "assay": "Antimicrobial activity against Mycobacterium smegmatis mc27031 harboring MSMEG_1088::magellan4 after 48 hrs by broth microdilution method", "type": "functional", "conditions": "mc27031, 48 h", "method_in_brief": "as §2"}, "[12]": {"target": "T1, Nicotinamidase/pyrazinamidase (Mycolicibacterium smegmatis)", "assay": "Activity of PzaA in Mycobacterium smegmatis mc22612 assessed as compound turnover per ml of microbial cells after 30 mins by […] analysis"}, "[13]": {"system": "Mycolicibacterium smegmatis", "assay": "Inhibition of Fatty acid synthase type 1 in Mycobacterium smegmatis mc2155 at 250 ug/ml after 2 hrs by HPLC"}, "[14]": {"system": "Mycolicibacterium smegmatis", "assay": "Antimicrobial activity against Mycobacterium smegmatis mc2155 after 48 hrs by broth microdilution method", "type": "functional", "conditions": "mc2155, 48 h"}, "[15]": {"target": "T1, Nicotinamidase/pyrazinamidase (Mycolicibacterium smegmatis)", "assay": "Activity of PzaA in Mycobacterium smegmatis mc27031 assessed as compound turnover per ml of microbial cells after 30 mins by […] analysis", "method_in_brief": "as §3"}, "[16]": {"target": "T1, Nicotinamidase/pyrazinamidase (Mycolicibacterium smegmatis)", "assay": "Activity of PzaA in Mycobacterium smegmatis mc27034 assessed as compound turnover per ml of microbial cells after 30 mins by […] analysis", "method_in_brief": "as §3"}, "[17]": {"system": "Mycolicibacterium smegmatis", "assay": "Antimicrobial activity against Mycobacterium smegmatis mc27032 harboring deltaMSMEG_1088 from Mycobacterium smegmatis mc2155 after 48 hrs by broth microdilution method", "type": "functional", "conditions": "mc27032, 48 h", "method_in_brief": "as §2"}, "[18]": {"target": "T1, Nicotinamidase/pyrazinamidase (Mycolicibacterium smegmatis)", "assay": "Activity of PzaA in Mycobacterium smegmatis mc27037 assessed as compound turnover per ml of microbial cells after 30 mins by […] analysis", "method_in_brief": "as §3"}, "[19]": {"system": "Mycolicibacterium smegmatis", "assay": "Antimicrobial activity against Mycobacterium smegmatis mc27036 harboring deltaMSMEG_1090 from Mycobacterium smegmatis mc22612 after 48 hrs by broth microdilution method", "type": "functional", "conditions": "mc27036, 48 h", "method_in_brief": "as §2"}, "[20]": {"target": "T1, Nicotinamidase/pyrazinamidase (Mycolicibacterium smegmatis)", "assay": "Activity of PzaA in Mycobacterium smegmatis mc27035 assessed as compound turnover per ml of microbial cells after 30 mins by […] analysis", "method_in_brief": "as §3"}, "[21]": {"target": "T1, Nicotinamidase/pyrazinamidase (Mycolicibacterium smegmatis)", "assay": "Activity of PzaA in Mycobacterium smegmatis mc27036 assessed as compound turnover per ml of microbial cells after 30 mins by […] analysis", "method_in_brief": "as §3"}, "[22]": {"system": "Mycolicibacterium smegmatis", "assay": "Inhibition of Fatty acid synthase type 1 in Mycobacterium smegmatis mc27031 at 1500 ug/ml after 2 hrs by HPLC"}, "[23]": {"target": "T2, PYRAZINAMIDASE/NICOTINAMIDAS PNCA (PZase) (Mycobacterium tuberculosis) (UniProt Q50575)", "T2 sequence (whole entry)": "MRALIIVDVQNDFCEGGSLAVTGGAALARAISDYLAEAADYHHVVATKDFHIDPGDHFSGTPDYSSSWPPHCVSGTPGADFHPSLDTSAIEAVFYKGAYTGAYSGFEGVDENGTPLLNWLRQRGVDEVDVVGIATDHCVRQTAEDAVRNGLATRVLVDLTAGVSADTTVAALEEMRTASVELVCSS", "assay": "Activity of PncA in Mycobacterium tuberculosis H37Ra assessed as compound turnover per ml of microbial cells after 30 mins by […] analysis", "method_in_brief": "as §3"}, "[24]": {"system": "Mycolicibacterium smegmatis", "assay": "Inhibition of Fatty acid synthase type 1 in Mycobacterium smegmatis mc27031 at 2.5 mg/ml after 2 hrs by HPLC", "method_in_brief": "(§4)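 FAS I activity: mid-log cells (OD600 0.5) were resuspended to OD600 0.2 in 7H9 with 0.2% dextrose and 0.05% tyloxapol, pH 5.1, plus 2.5 mg/ml PZA, for 2 h at 37°C. They were pulsed with [1-14C]acetate (1 μCi/ml) for a further 2 h. Lipids were extracted, saponified, and derivatized to p-bromophenacyl esters. 14C-palmitate was quantified by reverse-phase HPLC.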"}, "[25]": {"system": "Mycolicibacterium smegmatis", "assay": "Inhibition of Fatty acid synthase type 1 in Mycobacterium smegmatis mc2155 at 2.5 mg/ml after 2 hrs by HPLC", "method_in_brief": "as §4"}}, "note": "The source made the active and inactive calls. The calls are words filed in the database; no cut-off is given here."}
{"smiles": "NC(=O)c1cnc(Cl)cn1", "values": [{"measurement": "MIC", "setting": "[1]", "result": 200, "unit": "µg/mL"}, {"measurement": "MIC", "setting": "[2]", "result": 25, "unit": "µg/mL"}, {"measurement": "MIC", "setting": "[3]", "result": 125, "unit": "µg/mL"}, {"measurement": "MIC", "setting": "[4]", "result": 125, "unit": "µg/mL"}, {"measurement": "Activity", "setting": "[5]", "result": 0.85, "unit": "nmol/min"}, {"measurement": "MIC", "setting": "[6]", "result": 25, "unit": "µg/mL"}, {"measurement": "Activity", "setting": "[7]", "result": 34, "unit": "nmol/min"}, {"measurement": "MIC", "setting": "[8]", "result": 125, "unit": "µg/mL"}, {"measurement": "MIC", "setting": "[9]", "result": 25, "unit": "µg/mL"}, {"measurement": "Activity", "setting": "[10]", "result": 65, "unit": "nmol/min"}, {"measurement": "MIC", "setting": "[11]", "result": 125, "unit": "µg/mL"}, {"measurement": "Activity", "setting": "[12]", "result": 32, "unit": "nmol/min"}, {"measurement": "Activity", "setting": "[13]", "result": "Active"}, {"measurement": "MIC", "setting": "[14]", "result": 25, "unit": "µg/mL"}, {"measurement": "Activity", "setting": "[15]", "result": 100, "unit": "nmol/min"}, {"measurement": "Activity", "setting": "[16]", "result": 1.2, "unit": "nmol/min"}, {"measurement": "MIC", "setting": "[17]", "result": 125, "unit": "µg/mL"}, {"measurement": "Activity", "setting": "[18]", "result": 100, "unit": "nmol/min"}, {"measurement": "MIC", "setting": "[19]", "result": 25, "unit": "µg/mL"}, {"measurement": "Activity", "setting": "[20]", "result": 0.95, "unit": "nmol/min"}, {"measurement": "Activity", "setting": "[21]", "result": 1.2, "unit": "nmol/min"}, {"measurement": "Activity", "setting": "[22]", "result": "Active"}, {"measurement": "Activity", "setting": "[23]", "result": 0.15, "unit": "nmol/min"}]}
{"smiles": "NC(=O)c1cnccn1", "note": "[PYRAZINAMIDE]", "values": [{"measurement": "MIC", "setting": "[1]", "result": 62.5, "unit": "µg/mL"}, {"measurement": "MIC", "setting": "[2]", "result": "> 4000", "unit": "µg/mL"}, {"measurement": "MIC", "setting": "[3]", "result": 150, "unit": "µg/mL"}, {"measurement": "MIC", "setting": "[4]", "result": "> 4000", "unit": "µg/mL"}, {"measurement": "inhibition", "setting": "[24]", "result": "inactive"}, {"measurement": "Activity", "setting": "[5]", "result": 0.85, "unit": "nmol/min"}, {"measurement": "MIC", "setting": "[6]", "result": "> 1000", "unit": "µg/mL"}, {"measurement": "inhibition", "setting": "[25]", "result": "Active"}, {"measurement": "Activity", "setting": "[7]", "result": 34, "unit": "nmol/min"}, {"measurement": "MIC", "setting": "[8]", "result": "> 4000", "unit": "µg/mL"}, {"measurement": "MIC", "setting": "[9]", "result": "> 4000", "unit": "µg/mL"}, {"measurement": "Activity", "setting": "[10]", "result": 65, "unit": "nmol/min"}, {"measurement": "MIC", "setting": "[11]", "result": 150, "unit": "µg/mL"}, {"measurement": "Activity", "setting": "[12]", "result": 32, "unit": "nmol/min"}, {"measurement": "MIC", "setting": "[14]", "result": "> 4000", "unit": "µg/mL"}, {"measurement": "Activity", "setting": "[15]", "result": 100, "unit": "nmol/min"}, {"measurement": "Activity", "setting": "[16]", "result": 1.2, "unit": "nmol/min"}, {"measurement": "MIC", "setting": "[17]", "result": 150, "unit": "µg/mL"}, {"measurement": "Activity", "setting": "[18]", "result": 100, "unit": "nmol/min"}, {"measurement": "MIC", "setting": "[19]", "result": "> 4000", "unit": "µg/mL"}, {"measurement": "Activity", "setting": "[20]", "result": 0.95, "unit": "nmol/min"}, {"measurement": "Activity", "setting": "[21]", "result": 1.2, "unit": "nmol/min"}, {"measurement": "Activity", "setting": "[23]", "result": 0.23, "unit": "nmol/min"}]}
